Results taken from ChEMBL document CHEMBL4017498, “Pilot in Vivo Structure-Activity Relationship of Dihydromethysticin in Blocking 4-(Methylnitrosamino)-1-(3-pyridyl)-1-butanone-Induced O6-Methylguanine and Lung Tumor in A/J Mice” (J Med Chem, 2017).

Legend:
Mus musculus [1] = assay: Toxicity in NNK-induced long-term lung adenoma A/J mouse model assessed as effect on liver weight at 25 ppm administered with AIN-M powder […] followed by NNK induction on day 7 at 100 mg/kg during compound dosing and […] post last dose measured after day 119; assay type: organism-based; settings: in vivo, po
Procedure, shortened: (§1)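 Female A/J mice fed AIN-93G diet with compound at 25 ppm. NNK given i.p. at 100 and 67 mg/kg on Day 7 and Day 14. Switched to AIN-M diet 24 h after the last NNK. On Day 119, mice were weighed, euthanized with CO2, and livers excised and weighed. Relative liver weight is liver weight divided by bodyweight for each mouse.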

Mus musculus [2] = assay: Toxicity in NNK-induced long-term lung adenoma A/J mouse model assessed as effect on liver weight at 25 ppm administered with AIN-M powder for […] followed by NNK induction on day 7 at 100 mg/kg during compound dosing and […] post last dose measured after day 119 relative to body weight; assay type: organism-based; settings: in vivo, po; procedure, shortened: as §1
Mus musculus [3] = assay: Reduction in NNK-induced O6-methylguanine DNA adduct formation in A/J mouse lung at 200 ppm administered with AIN-93 G powder for 7 days followed by NNK-induction on day 7 post dose measured after 4 hrs by LC-ESI-MS/MS method relative to control; assay type: functional; set-up: scale not given: the % may be the effect or the level left
Procedure, shortened: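 Female A/J mice (6–7 weeks, one-week acclimation) fed AIN-93G powdered diet with 200 ppm compound from Day 0 (ethanol-processed diet for controls; n=3 per treatment, n=6 NNK control). Single i.p. NNK, 100 mg/kg in saline, on Day 7; lungs collected 4 h later. DNA isolated from half lung; O6-mG quantified by LC-MS/MS. Mean ± SD; one-way ANOVA with Dunnett's test versus NNK control.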

Mus musculus [4] = assay: Reduction in NNK-induced long-term lung adenoma formation in A/J mouse at 25 ppm administered with AIN-M powder […] followed by NNK induction on day 7 at 100 mg/kg during compound dosing and […] post last dose measured after day 119 relative to control; assay type: functional; set-up: scale not given: the % may be the effect or the level left
Procedure, shortened: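 Female A/J mice fed AIN-93G powder diet with compound at 25 ppm (added in ethanol, vacuum-dried, dose checked by HPLC). NNK in saline given i.p. at 100 and 67 mg/kg on Day 7 and Day 14. Treated diet stopped 24 h after the last NNK, then AIN-M diet. On Day 119, surface lung adenomas were counted blinded by a pathologist. Mean ± SD; one-way ANOVA with Dunnett's test vs NNK control.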

Mus musculus [5] = assay: Toxicity in NNK-induced long-term lung adenoma A/J mouse model assessed as effect on body weight at 25 ppm administered with AIN-M powder […] followed by NNK induction on day 7 at 100 mg/kg during compound dosing and […] at 67 mg/kg post last dose measured every once a week during compound dosing; assay type: organism-based; settings: in vivo, po
Procedure, shortened: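 Female A/J mice fed AIN-93G diet with compound at 25 ppm. NNK given i.p. at 100 mg/kg on Day 7 and 67 mg/kg on Day 14. Treated diet ended 24 h after the last NNK, followed by AIN-M diet. Bodyweight recorded once weekly and food intake twice weekly through Day 119.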

[6] = Drug metabolism in mouse liver microsomes assessed as CYP450-mediated 7-(3,4-dihydroxyphenyl)-5-hydroxy-3-methoxyhept-2-enoic acid formation by LC-MS/MS method; assay type: ADME
Liver [7] = assay: Drug metabolism in mouse liver microsomes assessed as 7-(benzo[d][1,3]dioxol-5-yl)-5-hydroxy-3-methoxyhept-2-enoic acid formation by LC-MS/MS method; assay type: ADME, microsome
Liver [8] = assay: Drug level in mouse liver microsomes treated with (+)DHM by LC-MS/MS method; assay type: ADME, microsome
[9] = Drug level in mouse liver microsomes treated with (+)DHM assessed as CYP450-mediated compound formation by LC-MS/MS method; assay type: ADME

With `COC1=CC(=O)OC(CCc2ccc3c(c2)CCC3)C1` (stereo not given) the Activity (Mus musculus [1]) was “Non-Toxic”, the Activity (Mus musculus [2]) was “Non-Toxic” and the Activity (Mus musculus [3]) was 29.6%. The Activity (Mus musculus [4]) was 10.1% and the Activity (Mus musculus [5]) was “Non-Toxic”.

In the case of `COC1=CC(=O)OC(CCc2ccc3c(c2)OCO3)C1` (racemic), the Activity (Mus musculus [1]) is reported as “Non-Toxic”, the Activity (Mus musculus [2]) is reported as “Non-Toxic” and the Activity (Mus musculus [3]) is reported as 72.3%. For the same compound, the Activity (Mus musculus [4]) was 94.2% and the Activity (Mus musculus [5]) was “Non-Toxic”.

With `COC1=CC(=O)OC(CCc2ccccc2)C1` (racemic) the Activity (Mus musculus [1]) was “Non-Toxic”, the Activity (Mus musculus [2]) was “Non-Toxic” and the Activity (Mus musculus [3]) was 16.4%. The Activity (Mus musculus [4]) was 6.3% and the Activity (Mus musculus [5]) was “Non-Toxic”.

In the case of `COC1=CC(=O)O[C@@H](CCc2ccc3c(c2)OCO3)C1` [DIHYDROMETHYSTICIN], the Drug metabolism [6] is reported as “Metabolite_Detected” and the Drug metabolism (Liver [7]) is reported as “Metabolite_Detected”.

In the case of `CO/C(=C/C(=O)O)CC(O)CCc1ccc2c(c1)OCO2` (stereo not given), the Drug metabolism (Liver [8]) is reported as “Metabolite_Detected”.

In the case of `CO/C(=C/C(=O)O)CC(O)CCc1ccc(O)c(O)c1` (stereo not given), the Drug metabolism [9] is reported as “Metabolite_Detected”.

With `COC1=CC(=O)CC(CCc2ccc3c(c2)OCO3)C1` (stereo not given) the Activity (Mus musculus [1]) was “Non-Toxic”, the Activity (Mus musculus [2]) was “Non-Toxic” and the Activity (Mus musculus [3]) was 63.8%. The Activity (Mus musculus [4]) was 89.4% and the Activity (Mus musculus [5]) was “Non-Toxic”.

Work on `COC1=CC(=O)CC(CCc2ccc3c(c2)CCC3)C1` (stereo not given) yielded an Activity (Mus musculus [3]) of 11.8%.
